Data taken from ChEMBL document CHEMBL4665815, “Di-bromo-Based Small-Molecule Inhibitors of the PD-1/PD-L1 Immune Checkpoint” (J Med Chem, 2020).
Active and inactive are the calls of the source. The rule behind the calls is not given here.

Experiments:
[1] = Binding affinity to human PD1 (34-150 residues) extracellular domain C93S mutant expressed in Escherichia coli BL21 (DE3) incubated for 2 hrs by TR-FRET assay
[2] = species on record: Homo sapiens; assay: Binding affinity to 15N labelled human PD1 N66A mutant assessed as induction of dissociation of PD-1 N66A mutant/PDL1 complex by w-AIDA-NMR 1D assay
[3] = species on record: Homo sapiens; assay: Binding affinity to 15N labelled human PD1 N66A mutant assessed as induction of dissociation of PD-1 N66A mutant/PDL1 complex by w-AIDA-NMR 2D assay
Method in brief: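 Uniformly 15N-labelled hPD-1 N66A mutant, expressed in bacteria grown at 28 °C in M9 medium with 15NH4Cl as the sole nitrogen source and induced with 1 mM IPTG. Protein was refolded from inclusion bodies and purified by size-exclusion chromatography in 25 mM sodium phosphate pH 6.4, 100 mM NaCl. 1H–15N signals were followed by SOFAST HMQC.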

[4] = target: Programmed cell death 1 ligand 1 (Mus musculus) (UniProt Q9EP73); assay: Binding affinity to mouse PD1-L1 (19-134 residues) expressed in Escherichia coli BL21 (DE3) incubated for 1 hr by MST analysis
[5] = target: T1, Programmed cell death protein 1/Programmed cell death 1 ligand 1 (Homo sapiens, UniProt Q15116+Q9NZQ7); assay: Inhibition of hPD-1/hPD-L1 immune checkpoint using PD-L1 expressing human aAPCs and PD-1 expressing human Jurkat cells assessed as activation of effector Jurkat T cells at 0.01 to 100 uM incubated for 6 hrs by luciferase reporter gene based immune checkpoint blockade cell-based assay; settings: dose microM 0.01-100, time 6.0 hrs
Method in brief: (§1)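 CHO-K1 aAPCs expressing hPD-L1 and a TCR ligand were seeded at 10 000/well 17 h ahead. Compounds were serially diluted 2.5-fold in DMSO, then 1000-fold into RPMI with 1% FBS (0.1% DMSO final). Jurkat hPD-1 NFAT-RE luciferase effector cells were added at 20 000/well for 6 h. Bio-Glo luminescence was read as fold induction over DMSO controls. EC50 came from Hill fits with the durvalumab maximum as the ceiling. Mean ± SEM, 4–7 experiments.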

[6] = Solubility in water; assay type: physicochemical; settings: buffer
[7] = target: Programmed cell death protein 1/Programmed cell death 1 ligand 1 (Homo sapiens, UniProt Q9NZQ7); assay: (§2) Inhibition of hPD-1/hPD-L1 immune checkpoint using PD-L1 expressing human aAPCs and PD-1 expressing human Jurkat cells assessed as activation of effector Jurkat T cells incubated for 6 hrs by luciferase reporter gene based immune checkpoint blockade cell-based assay; method in brief: as §1
[8] = target: Programmed cell death 1 ligand 1 (Homo sapiens) (UniProt Q9NZQ7); assay: Binding affinity to human PD-L1 (18 to 134 residues) assessed as induction of protein dimerization by 1H NMR method
[9] = Solubility in DMSO; assay type: physicochemical
[10] = target: T1, Programmed cell death protein 1/Programmed cell death 1 ligand 1; assay: as §2; method in brief: as §1
[11] = system: Jurkat; assay: Toxicity in human Jurkat cells assessed as reduction in cell viability at 40 uM incubated for 24 hrs relative to control; assay type: cell-based
[12] = target: T1, Programmed cell death protein 1/Programmed cell death 1 ligand 1; assay: Inhibition of PD-1/PD-L1 immune checkpoint using PD-L1 expressing human aAPCs and PD-1 expressing human PBMC assessed as increase in PD-1 receptor expression on surface of CD4+ T cells incubated for 48 hrs by flow cytometry
Method in brief: (§3)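 PBMCs from healthy donors were isolated by density-gradient centrifugation. They were added at 400 000 cells/well onto preseeded CHO-K1 hPD-L1 aAPCs and cultured 48 h with compound, DMSO or atezolizumab (5 μg/mL). Cells were detached and stained 20 min at room temperature for CD69, CD4, CD8 and PD-1, then analysed by flow cytometry. Values are mean ± SD of three independent experiments with different donors; Student's t test.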

[13] = system: PBMC; assay: Effect on CD69 expression in human PBMC; assay type: functional; method in brief: as §3
[14] = target: T1, Programmed cell death protein 1/Programmed cell death 1 ligand 1; assay: Inhibition of PD-1/PD-L1 immune checkpoint using PD-L1 expressing human aAPCs and PD-1 expressing human PBMC assessed as increase in PD-1 receptor expression on surface of CD8+ T cells incubated for 48 hrs by flow cytometry; method in brief: as §3
[15] = target: T1, Programmed cell death protein 1/Programmed cell death 1 ligand 1; assay: Inhibition of hPD-1/hPD-L1 immune checkpoint using PD-L1 expressing human aAPCs and PD-1 expressing human Jurkat cells assessed as activation of effector Jurkat T cells at 50 uM incubated for 6 hrs by luciferase reporter gene based immune checkpoint blockade cell-based assay relative to control; method in brief: as §1
[16] = system: Jurkat; assay: Toxicity in human Jurkat cells at >100 uM incubated for 24 hrs; assay type: cell-based
[17] = Binding affinity to Fc-tagged human PD-1 assessed as induction of dissociation of PD-1 N66A mutant/His-and Fc-tagged human PD-L1complex pre-incubated for 30 mins with PDL1 and measured after 1 hr by competitive ELISA

T1 sequence (Q15116 whole entry): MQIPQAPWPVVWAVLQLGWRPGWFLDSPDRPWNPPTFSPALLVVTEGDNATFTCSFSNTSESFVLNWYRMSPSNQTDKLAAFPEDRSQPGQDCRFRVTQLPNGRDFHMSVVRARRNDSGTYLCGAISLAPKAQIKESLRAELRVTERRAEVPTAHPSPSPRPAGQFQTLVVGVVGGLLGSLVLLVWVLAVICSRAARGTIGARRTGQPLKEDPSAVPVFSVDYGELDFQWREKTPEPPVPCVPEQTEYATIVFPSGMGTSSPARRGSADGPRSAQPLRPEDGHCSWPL
T1 sequence (Q9NZQ7 whole entry): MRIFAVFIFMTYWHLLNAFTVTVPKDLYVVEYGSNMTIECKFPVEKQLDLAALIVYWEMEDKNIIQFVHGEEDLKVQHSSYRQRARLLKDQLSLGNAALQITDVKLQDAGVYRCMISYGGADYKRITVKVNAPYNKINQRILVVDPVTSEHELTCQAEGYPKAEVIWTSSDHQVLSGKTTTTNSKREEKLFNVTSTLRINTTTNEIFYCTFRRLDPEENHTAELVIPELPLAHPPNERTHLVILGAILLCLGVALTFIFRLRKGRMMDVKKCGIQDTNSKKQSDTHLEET
Sequence of Programmed cell death protein 1/Programmed cell death 1 ligand 1 (Homo sapiens, UniProt Q9NZQ7) (Q15116 whole entry, the tested form may be a part): as the sequence (Q15116 whole entry) above
Sequence of Programmed cell death protein 1/Programmed cell death 1 ligand 1 (Homo sapiens, UniProt Q9NZQ7) (Q9NZQ7 whole entry, the tested form may be a part): as the sequence (Q9NZQ7 whole entry) above
Sequence of Programmed cell death 1 ligand 1 (Mus musculus) (Q9EP73 whole entry, the tested form may be a part): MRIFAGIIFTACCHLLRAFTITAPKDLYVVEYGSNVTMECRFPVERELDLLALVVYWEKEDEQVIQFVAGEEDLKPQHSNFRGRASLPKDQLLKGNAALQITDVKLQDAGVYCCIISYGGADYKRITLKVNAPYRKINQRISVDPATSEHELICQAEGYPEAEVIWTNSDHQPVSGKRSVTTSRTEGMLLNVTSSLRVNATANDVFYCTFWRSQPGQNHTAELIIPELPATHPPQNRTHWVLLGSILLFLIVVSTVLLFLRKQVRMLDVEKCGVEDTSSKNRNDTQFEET
Sequence of Programmed cell death 1 ligand 1 (Homo sapiens) (Q9NZQ7 whole entry, the tested form may be a part): as the sequence (Q9NZQ7 whole entry) above

Row | Structure (SMILES) | IC50 [1] [µM] | also measured
1 | O=Cc1ccc(OCc2cccc(-c3cccc(F)c3)c2Br)c(Br)c1 | 55 | 
2 | OCc1cccc(-c2ccccc2)c1F | 55.9 | Activity [2]: Active; Activity [3]: Active
3 | O=Cc1ccc(OCc2cccc(-c3ccccc3)c2Br)cc1 | 50 | 
4 | Cc1cc(C=O)ccc1OCc1cccc(-c2ccccc2)c1Br | 50 | 
5 | COc1cc(C=O)ccc1OCc1cccc(-c2ccccc2)c1Br | > 100 | 
6 | O=Cc1cc(Cl)c(OCc2cccc(-c3ccccc3)c2-c2ccccc2)cc1O | > 100 | 
7 | OCc1cccc(-c2ccccc2)c1-c1ccccc1 | > 100 | 
8 | Cc1c(COc2ccc(CN3CCCC[C@H]3C(=O)O)cc2)cccc1-c1ccccc1 |  | Activity [4]: inactive; Activity [5]: Active
9 | O=S1(=O)CCN(Cc2ccc(OCc3cccc(-c4cccc(F)c4)c3Br)c(Br)c2)CC1 | 4.24 | 
10 | O=C(O)[C@@H]1CCCCN1Cc1ccc(OCc2cccc(-c3cccc(F)c3)c2Br)c(Br)c1 | 0.0653 | 
11 | OCc1cccc(-c2ccc3c(c2)OCCO3)c1F | 55.5 | 
12 | BrCc1cccc(-c2ccccc2)c1Br | 50.7 | Activity [2]: Active; Activity [3]: Active
13 | N#Cc1cc(COc2cc(OCc3cccc(-c4ccccc4)c3Br)c(Cl)cc2CN2C[C@@H](O)C[C@H]2C(=O)O)ccn1 | 0.0039 | solubility [6]: Insoluble; Activity [5]: Active; EC50 [7]: 12.2 µM; Activity [8]: Active; solubility [9]: Insoluble
14 | CC(=O)NCCNCc1ccc(OCc2cccc(-c3ccc4c(c3)OCCO4)c2F)c(Br)c1 | 0.0227 | 
15 | N#Cc1cccc(COc2cc(OCc3cccc(-c4ccccc4)c3Br)c(Cl)cc2C=O)c1 | 0.552 | Activity [5]: Active; EC50 [10]: > 40 µM
16 | N#Cc1ccc(-c2cccc(COc3ccc(C=O)cc3Br)c2Br)cc1 | > 100 | 
17 | O=Cc1cc(Cl)c(OCc2cccc(-c3ccccc3)c2Br)cc1O | > 100 | 
18 | Fc1cccc(-c2cccc(CBr)c2Br)c1 | 100 | 

Row | Structure (SMILES) | IC50 [1] [µM] | also measured
19 | O=C(O)[C@@H]1CCCCN1Cc1ccc(OCc2cccc(-c3ccc4c(c3)OCCO4)c2Br)c(Br)c1 | 0.401 | Activity [5]: Active; EC50 [7]: > 40 µM
20 | Cc1c(COc2cc(OCc3cccc(C#N)c3)c(CN3C[C@H](O)C[C@@H]3C(=O)O)cc2Cl)cccc1-c1ccc2c(c1)OCCO2 |  | Activity [4]: inactive; Activity [11]: 50%
21 | N#Cc1cc(COc2cc(OCc3cccc(-c4ccccc4)c3-c3ccccc3)c(Cl)cc2C=O)ccn1 | 23.8 | Activity [5]: Active; EC50 [10]: > 40 µM
22 | OCc1cccc(OCc2cccc(-c3cccc(F)c3)c2Br)c1 | > 100 | 
23 | N#Cc1ccc(-c2cccc(CBr)c2Br)cc1 | 66.3 | 
24 | COC(=O)c1ccc(OCc2cccc(-c3ccccc3)c2Br)c(Br)c1 | 28.6 | 
25 | CC(=O)NCCNCc1ccc(OCc2cccc(-c3cccc(F)c3)c2Br)c(Br)c1 | 0.107 | 
26 | O=Cc1ccc(OCc2cccc(-c3ccccc3)c2Br)c(Br)c1 | 50 | 
27 | O=Cc1ccc(OCc2cccc(-c3ccccc3)c2-c2ccccc2)c(Br)c1 | > 100 | 
28 | O=S1(=O)CCN(Cc2cccc(OCc3cccc(-c4cccc(F)c4)c3Br)c2)CC1 | 22.3 | 
29 | O=Cc1ccc(OCc2cccc(-c3ccc4c(c3)OCCO4)c2F)c(Br)c1 | > 100 | 
30 | O=C(O)[C@@H]1CCCCN1Cc1ccc(OCc2cccc(-c3ccccc3)c2Br)cc1 | 0.015 | Activity [4]: inactive; inhibition [12]: Active; Activity [13]: inactive; inhibition [14]: Active; fold change (FC) [15]: 2.1; Activity [16]: Non-Toxic; Activity [5]: Active; EC50 [7]: 6.6 µM; Activity [8]: Active; IC50 [17]: 0.00147 µM
31 | CC(=O)NCCNCc1ccc(OCc2cccc(-c3ccc(C#N)cc3)c2Br)c(Br)c1 | 5.11 | 
32 | BrCc1cccc(-c2ccc3c(c2)OCCO3)c1Br | 64.4 | 
33 | O=C(O)[C@@H]1C[C@H](O)CN1Cc1ccc(OCc2cccc(-c3ccccc3)c2-c2ccccc2)c(Br)c1 | 29.4 | 
34 | N#Cc1cc(COc2cc(OCc3cccc(-c4ccccc4)c3Br)c(Cl)cc2C=O)ccn1 | 29.4 | Activity [5]: Active; EC50 [10]: > 40 µM
35 | O=Cc1ccc(OCc2cccc(-c3ccc4c(c3)OCCO4)c2Br)c(Br)c1 | 35.4 | 
